# Assay results gathered from unrelated publications.
# Each line is one published result; the experiments were not run side by side.
SMILES,organism,assay,system,setting,quantity,value
CC1(C)S[C@@H]2[C@H](NC(=O)[C@H](N)c3ccc(O)cc3)C(=O)N2[C@H]1C(=O)O,Escherichia coli,"microbial growth, disc diffusion",,"100 µg/mL, 24 h",inhibition zone,20 mm
CO/N=C(\C(=O)N[C@@H]1C(=O)N2C(C(=O)O)=C(CSC(=O)c3ccco3)CS[C@H]12)c1csc(N)n1,Staphylococcus aureus,microbial killing,CVCC546,18 h,MBC,2 µg/mL
CC(O)CSc1nnc(Cn2cnc3c2c(=O)n(C)c(=O)n3C)n1-c1ccccc1 (stereo not shown),Escherichia coli,"microbial growth, disc diffusion",,25 µg/disc,inhibition zone,11 mm
C=C/C=C(\C)CC[C@H]1C[C@@H](O)CC(=O)O1,Staphylococcus aureus,"microbial growth, broth dilution",ATCC6538P,,MIC,256 µg/mL
CC(C)(O/N=C(\C(=O)N[C@@H]1C(=O)N2C(C(=O)[O-])=C(C[n+]3ccccc3)CS[C@H]12)c1csc(N)n1)C(=O)O,Escherichia coli,"microbial growth, disc diffusion",,"2000 µg/mL, 24 h",inhibition zone,5 mm
CC(O)CSc1nnc(-c2cc3ccccc3o2)n1-c1ccccc1 (stereo not shown),Staphylococcus aureus,"microbial growth, disc diffusion",,25 µg/disc,inhibition zone,11.3 mm
CO/N=C(\C(=O)N[C@@H]1C(=O)N2C(C(=O)O)=C(COC(C)=O)CS[C@H]12)c1csc(N)n1,Escherichia coli,"microbial growth, broth dilution",,clinical isolate,MIC90,64 µg/mL
CC(O)CSc1nnc(-c2cc3c(ccc4ccccc43)o2)n1-c1ccccc1 (stereo not shown),Escherichia coli,"microbial growth, disc diffusion",,25 µg/disc,inhibition zone,15.7 mm
C[C@@H](O)[C@H]1C(=O)N2C(C(=O)O)=C(SCCN=CN)C[C@H]12,Escherichia coli,"microbial growth, disc diffusion",,"2000 µg/mL, 24 h",inhibition zone,18.5 mm
O=C(O)c1cn(C2CC2)c2cc(N3CCNCC3)c(F)cc2c1=O,Escherichia coli,"microbial growth, disc diffusion",,"100 µg/mL, 24 h",inhibition zone,25 mm
